Most compounds without a hit are left out; they make up all but 2.3% or so of the library.
TRPC4 PAM – allosterically enhances the mouse TRPC4 cation channel | 310,000 tested, 0.42% active | B-score at 10 µM | HEK293 TRPC4beta/mu-opioid, DAMGO EC20, Fluo-4 Ca2+ flux; active compounds read high | AID 2227 | Q9QUQ5;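 active = B-score of calcium response area above 5 SD of library B-scores, with initial fluorescence ratio within 5 SD of library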;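 note: B-score of integrated fluorescence ratio over time as area under calcium response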
TRPC6 inhibitor – blocks the mouse TRPC6 cation channel. Q61143. 310,000 tested, 1.1% active. B-score at 10 µM. HEK293-TRPC6, membrane potential dye, ACh-evoked depolarization; active compounds read low. AID 2553;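 active = B-score under library mean minus 3 SD, initial fluorescence not abnormally high, positive integrated signal ratio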;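 note: B-score derived from integrated fluorescence ratio over the kinetic read; more negative B-score means stronger inhibition of depolarization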
Target sequence (Q61143 whole entry, looked up): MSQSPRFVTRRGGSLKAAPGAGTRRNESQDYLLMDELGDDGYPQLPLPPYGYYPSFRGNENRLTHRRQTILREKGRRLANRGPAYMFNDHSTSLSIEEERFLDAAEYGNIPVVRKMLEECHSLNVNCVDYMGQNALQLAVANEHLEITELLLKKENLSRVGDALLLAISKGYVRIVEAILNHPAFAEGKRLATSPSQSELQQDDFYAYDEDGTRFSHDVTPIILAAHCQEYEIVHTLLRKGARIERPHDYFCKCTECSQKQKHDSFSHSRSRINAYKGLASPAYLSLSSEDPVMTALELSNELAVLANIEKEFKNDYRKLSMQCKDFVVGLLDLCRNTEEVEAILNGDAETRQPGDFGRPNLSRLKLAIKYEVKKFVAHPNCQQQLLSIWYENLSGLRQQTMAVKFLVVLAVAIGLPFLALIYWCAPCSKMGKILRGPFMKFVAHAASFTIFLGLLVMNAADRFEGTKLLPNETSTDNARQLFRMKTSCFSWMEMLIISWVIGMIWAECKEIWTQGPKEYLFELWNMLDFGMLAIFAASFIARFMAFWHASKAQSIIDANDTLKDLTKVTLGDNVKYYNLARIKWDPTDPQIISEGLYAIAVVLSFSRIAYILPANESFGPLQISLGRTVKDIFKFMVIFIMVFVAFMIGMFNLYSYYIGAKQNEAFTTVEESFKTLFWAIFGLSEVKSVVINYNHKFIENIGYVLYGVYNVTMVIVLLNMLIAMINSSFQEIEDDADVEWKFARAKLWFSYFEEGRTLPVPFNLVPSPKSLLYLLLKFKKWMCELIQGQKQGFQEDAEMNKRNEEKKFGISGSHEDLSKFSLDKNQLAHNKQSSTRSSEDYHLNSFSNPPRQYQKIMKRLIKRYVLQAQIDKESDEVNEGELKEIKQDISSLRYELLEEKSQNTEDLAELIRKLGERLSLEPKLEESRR
TRPC6 act – activates the mouse TRPC6 cation channel; AID 2550; Q61143; HEK293-TRPC6 membrane potential dye fluorescence; active compounds read high; 310,000 tested, 0.13% active; B-score at 10 µM;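 active = B-score of the integrated fluorescence ratio above library mean plus 3 SD, and starting fluorescence ratio within library mean plus 5 SD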;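 note: higher score means more depolarization so channel activation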
TRPC4 act – opens the mouse TRPC4 cation channel. AID 2237. Q9QUQ5. 310,000 tested, 0.49% active. B-score at 10 µM. HEK293 TRPC4beta/mu-opioid, Fluo4 calcium fluorescence; active compounds read high;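 active = B-score above 5 SD of library B-scores, and initial fluorescence ratio not above library mean plus 5 SD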;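 note: positive B-score marks a calcium rise read as TRPC4 activation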
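Technique: kinetic Fluo4 calcium fluorescence; Test system: TRPC4beta and mu-opioid receptor HEK293 stable cells; Measure: B-scored integrated calcium fluorescence ratio; Benchmarks: low control buffer alone, high control maximal DAMGO; Schedule: 45 min room-temperature Fluo4 loading, 110 s read.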
TRPC4 inh – TRPC4 (mouse) channel inhibition; HEK293 TRPC4beta/mu-opioid, DAMGO-evoked Fluo4 calcium flux; active compounds read low; AID 2247; B-score at 10 µM; 300,000 tested, 0.39% active; Q9QUQ5;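 active = B-score over 3 SD under the library average, no early fluorescence shift, positive overall ratio signal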
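Signal: kinetic Fluo4 fluorescence imaging of calcium influx. Material: stable TRPC4beta/mu-opioid receptor HEK293 cells. Probe or stimulus: DAMGO in two steps, submaximal then maximal.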
TRPC4 sel inh 2 – second check of whether TRPC6 inhibitors also affect mouse TRPC4 | shares compounds with TRPC6 inhibitor | HEK293 TRPC4/MOR, membrane potential dye fluorescence; channel activated by saturating DAMGO dose | inhibition, % at 10 µM | 920 tested, 42% active | AID 2776;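 active = compounds whose fluorescence signal differed from control wells by over 3 SD, either direction, in both duplicate plates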
TRPC4 spec – tests whether TRPC6 inhibitors also affect mouse TRPC4 | shares compounds with TRPC6 inhibitor | HEK293 TRPC4/mu-opioid, membrane potential fluorescence | activity change, negative = inhibition, % at 10 µM | 920 tested, 61% active;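 active = rise or fall in signal beyond 3 SD of buffer-only wells in both replicate plates, either sign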;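 note: integrated kinetic ratio of fluorescence range over baseline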
HEK293 MPD ctr 2-1 – second check of TRPC6 inhibitor effects in parental HEK293 cells. 920 tested, 31% active. parental HEK293 membrane potential dye fluorescence; maximal acetylcholine challenge after compound addition. shares compounds with TRPC6 inhibitor. signal change vs control, % at 10 µM;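 active = membrane potential signal moving either way by over 3 SD of the maximum-effect control, in both duplicate plates, meaning non-specific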
HEK293 MPD ctr-1 – parental HEK293 nonspecific activity of TRPC6 inhibitors. shares compounds with TRPC6 inhibitor. parental HEK293 membrane potential dye fluorescence. membrane potential signal change, % at 10 µM. 920 tested, 60% active;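 active = membrane potential signal shifting up or down by more than 3 SD of buffer-only wells, on both duplicate plates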
HEK293 MPD ctr-2 – counter-screen for TRPC6 modulators: effect in parental HEK293 cells. shares compounds with TRPC6 inhibitor. membrane potential dye fluorescence. 2,400 tested, 51% active. membrane potential signal change, % at 10 µM;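 active = membrane potential signal moves up or down beyond 5 SD from buffer-only wells, on both duplicate plates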
HEK293 MPD ctr 2-2 – parental HEK293 nonspecific activity of TRPC6 modulators, second screen | membrane potential dye fluorescence; after compound, maximal acetylcholine stimulation | 2,400 tested, 14% active | inhibition, % at 10 µM | shares compounds with TRPC6 inhibitor;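 active = membrane potential signal drops by more than 5 SD from the mean control signal, in both duplicate plates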;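 note: plate controls were acetylcholine ECmax control wells for no effect and buffer only wells for full effect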
TRPC4/MOR mod – mouse TRPC4 off-target activity of TRPC6 modulators | shares compounds with TRPC6 inhibitor | HEK293 TRPC4/mu-opioid, membrane potential fluorescence | percent change from control (negative = decrease, positive = increase), % at 10 µM | 2,400 tested, 69% active | AID 488927;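 active = membrane potential signal moved up or down beyond 5 SD of buffer control wells, in both duplicate plates, actives on both sides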;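 note: plate controls were assay buffer wells for no effect and DAMGO maximal-effect wells for full effect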
TRPC4 ctr inh 2 – second selectivity test of TRPC6 modulators against mouse TRPC4; shares compounds with TRPC6 inhibitor; AID 488928; HEK293 TRPC4/mu-opioid, membrane potential dye fluorescence; stimulated with maximal-effect DAMGO; inhibition, % at 10 µM; 2,400 tested, 55% active;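 active = drop in membrane potential signal beyond 5 SD of the control wells in both duplicate plates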;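 note: TRPC4 counter screen for TRPC6 hits run under conditions tuned for TRPC6 not TRPC4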
TRPC6 inh conf – mouse TRPC6 inhibitor confirmation; shares compounds with TRPC6 inhibitor; HEK293-TRPC6, membrane potential dye, ACh-evoked depolarization; inhibition, % at 10 µM; 3,300 tested, 43% active; AID 488960;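 active = fluorescence ratio falls more than 5 SD below the full-stimulation control mean, in both duplicate runs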;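 note: integrated fluorescence ratio of peak minus minimum over baseline after agonist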
TRPC6 act conf – mouse TRPC6 activator confirmation | shares compounds with TRPC6 inhibitor | HEK293-TRPC6 membrane potential dye fluorescence, FDSS | activation, % at 10 µM | 2,800 tested, 11% active | AID 488961;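 active = ratio signal rise beyond 5 SD above unstimulated control wells' mean, seen in both duplicate runs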;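 note: plate controls were buffer EC0 wells for no effect and acetylcholine ECmax response for full effect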
An asterisk follows results filed as active; i = inactive; . = not tested or not shown.

SMILES	TRPC4 PAM	TRPC6 inhibitor	TRPC6 act	TRPC4 act	TRPC4 inh	HEK293 MPD ctr-2	HEK293 MPD ctr 2-2	TRPC4/MOR mod	TRPC4 ctr inh 2	TRPC6 inh conf	TRPC6 act conf	others
COc1cc(OC)c2c(-c3ccccc3)cc(=O)oc2c1C(CCN1CCCC(C)C1)c1ccc(N(C)C)cc1 (stereo not drawn)	i	-5.9*	i	i	i	i	i	i	69.0%*	40.0%*	i
CCc1ccc(CNc2ccc3c(c2)ncn3C(C)(C)C)cc1	i	i	i	i	i	.	.	.	.	.	.
Cc1cc(OCC(=O)O/N=C(\N)Cc2cccs2)ccc1Br	i	-9.78*	i	i	i	.	.	.	.	i	i	TRPC4 sel inh 2=i;TRPC4 spec=i;HEK293 MPD ctr 2-1=i;HEK293 MPD ctr-1=i
CC1CCc2nc(/C(C#N)=C/c3ccncc3)sc2C1 (stereo not drawn)	i	i	i	i	i	.	.	.	.	.	.
CCn1ccnc1CN1CCC(n2nccc2NC(=O)CCc2ccccc2)CC1	i	i	i	i	i	.	.	.	.	.	.
CCOc1cc(N(CC)CC)ccc1/C=C(/C#N)c1nc2ccccc2[nH]1	i	i	16.5*	126*	i	295.0%*	i	45.5%*	i	i	48.5%*
CCN1C(=O)/C(=C\N2CCCCCC2)SC1=S	i	-7.23*	i	i	i	.	.	.	.	i	i	TRPC4 sel inh 2=i;TRPC4 spec=i;HEK293 MPD ctr 2-1=i;HEK293 MPD ctr-1=i
NCCc1ccc(O)c(O)c1	i	-5.26*	i	i	i	i	i	i	i	i	i
Cc1ccccc1OCC(O)Cn1c(=N)n(Cc2ccccc2)c2ccccc21 (stereo not drawn)	i	-5.06*	i	64*	-6*	119.5%*	i	40.5%*	102.0%*	69.5%*	.
CN1CCCC(C#CC(O)(c2ccccc2)c2ccccc2)C1 (stereo not drawn)	i	-8.75*	i	i	i	.	.	.	.	i	i	TRPC4 sel inh 2=i;TRPC4 spec=i;HEK293 MPD ctr 2-1=i;HEK293 MPD ctr-1=i
COc1ccc(CC(=O)Nc2cc(Cl)ccc2N2CCCC2)cc1	i	i	i	i	i	.	.	.	.	.	.
CCOc1[nH]n(-c2ccccc2)c(=O)c1C=NCc1cccnc1	i	i	i	i	i	.	.	.	.	.	.
O=[N+]([O-])c1cccc(OCCN2CCC(Cc3ccccc3)CC2)c1	i	-8.45*	i	i	i	.	.	.	.	61.5%*	i	TRPC4 sel inh 2=33.0%*;TRPC4 spec=i;HEK293 MPD ctr 2-1=i;HEK293 MPD ctr-1=i
